Assay outcomes from PubChem BioAssay.
SENP1 FRET inh – SENP1 (human) catalytic domain inhibition; Q9P0U3; recombinant SENP1 catalytic domain, CyPet-SUMO1-YPet FRET cleavage; inhibition, % at 10 µM; 0.21% of 360,000 active; AID 624204;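 active means inhibition at least 30% at 10 µM, raw YFP signal under a set limit, fluorescence ratio 0.5 to 1.5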;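 further: 0% = enzyme with DMSO and 100% = no enzyme wells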
Target sequence (Q9P0U3 419-644 limits assumed): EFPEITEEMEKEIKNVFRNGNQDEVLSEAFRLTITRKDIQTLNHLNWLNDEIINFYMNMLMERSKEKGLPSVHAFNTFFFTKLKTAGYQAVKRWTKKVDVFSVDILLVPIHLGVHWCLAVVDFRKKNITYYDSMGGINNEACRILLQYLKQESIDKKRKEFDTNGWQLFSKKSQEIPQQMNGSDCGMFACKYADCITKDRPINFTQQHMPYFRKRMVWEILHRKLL
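Material – human SENP1 catalytic domain · Input – SENP1 enzyme, 20 pM final · Compound dosing – single concentration of 10 µM compound, 0.5% DMSO final · Timing – enzyme reaction for 50 min at room temperature, dark · Measured by – FRET fluorescence in CFP and YFP emission channels · Control set – no-enzyme wells low, DMSO-plus-enzyme wells high control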
SENP8 block-1 – blocks human SENP8 cleavage of Nedd8 substrate. recombinant SENP8, Nedd8 substrate fluorescence. inhibition, % at 20 µM. AID 602440. 0.64% of 360,000 active. Q96LD8; in the data active means inhibition mostly above about 40%, no sharp cut-off; inactive means mostly below about 27%
Target sequence (Q96LD8 whole entry, looked up): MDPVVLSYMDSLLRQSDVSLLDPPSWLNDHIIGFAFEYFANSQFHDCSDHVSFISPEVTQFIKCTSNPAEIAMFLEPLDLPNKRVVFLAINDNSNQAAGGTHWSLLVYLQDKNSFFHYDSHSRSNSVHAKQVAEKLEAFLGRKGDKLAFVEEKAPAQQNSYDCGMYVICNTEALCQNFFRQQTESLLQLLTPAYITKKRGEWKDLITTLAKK
SENP6 inh – SENP6 protease inhibition; Q9GZR1; Recombinant SENP6 catalytic domain, aminoluciferin luminescence; inhibition, % at 10 µM; 1.8% of 330,000 active;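 active means inhibition above about 50% at the single tested dose, limit read from the data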;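 further: plate controls were DMSO wells with enzyme for no effect and DMSO wells lacking enzyme for full effect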
SENP7 block – inhibitors of human SENP7 protease; Q9BQF6; recombinant SENP7, Z-RLRGG-aminoluciferin luminescence, 40 min; inhibition, % at 5 µM; 1.5% of 330,000 active;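 active means inhibition above about 50% at the single test dose, limit read from the data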;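 further: plate controls were DMSO with enzyme for no effect and no enzyme buffer wells for full effect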
SENP8 block-2 – inhibitors of human SENP8 protease; 1.2% of 330,000 active; inhibition, % at 10 µM; purified SENP8, Z-RLRGG-aminoluciferin cleavage, luminescence; AID 2540; Q96LD8; in the data active means inhibition above about 50%
SENP8 conf – SENP8 (human) inhibition, single concentration confirmation. shares compounds with SENP8 block-1. purified SENP8, Nedd8-AMC/pro-Nedd8 cleavage fluorescence, 30 min. inhibition, % at 25 µM. 15% of 1,400 active; in the data active means inhibition mostly above about 39%, no sharp cut-off; inactive means mostly below about 34%
Active calls of the source: *; nt = no result given; ! = a repeat was not active. Compounds with a hit are over-represented: about 2.5% of the library has one in this group of screens.

SMILES	SENP1 FRET inh	SENP8 block-1	SENP6 inh	SENP7 block	SENP8 block-2	SENP8 conf
COc1ccc(-n2c(C)cc(/C=C3/SC(=S)N(C)C3=O)c2C)cc1	-27	19	nt	nt	nt	nt
CCOc1cc(/C=C2\SC(=S)N(N3CCOCC3)C2=O)ccc1O	21	22	-3	2	-3	nt
CSCC[C@H](NC(=O)[C@@H]1CSC2c3ccccc3C(=O)N21)C(=O)N1CCC[C@H]1CO (stereo not given in full)	-3	62*	9	-15	-8	8
CCCCC[n+]1ccn(-c2nc3ccccc3nc2[N-]S(=O)(=O)c2ccc(C)cc2)c1	-21	-483	0	1	1	nt
COc1ccc(NCC(=O)N/N=C2\CCc3ccccc32)cc1	-3	40*	15	9	-1	26
Cc1cc(Cl)c(C)c(S(=O)(=O)N2CCN(CC(=O)N3CCOCC3)CC2)c1Cl	0	14	-4	0	-14	nt
O=C(O)c1cc(N=Nc2c(O)ccc3ccccc23)cc(C(=O)O)c1	13	31	nt	nt	nt	nt
CC(=O)N(O)CCCCCNC(=O)CCC(=O)N(O)CCCCCNC(=O)CCC(=O)N(O)CCCCCN	2	50*!	-2	4	1	19
CCOC(=O)CCN(C(=O)Nc1ccccc1)C1CCCCC1	0	6	nt	nt	nt	nt
CCOC(=O)/C(C#N)=C(C)/C=C1\Sc2ccccc2N1CC	-30	28	-5	-2	2	nt
CC(C)n1nnnc1C1c2ccccc2C(=O)N1Cc1ccccc1 (stereo not given)	1	18	nt	nt	nt	nt
CCOC(=O)Cn1c2ccc(OC)cc2c2nc3ccccc3nc21	62	58*	6	3	-5	11
O=C(NCCN1CCOCC1)c1ccc([N+](=O)[O-])cc1[N+](=O)[O-]	-2	46*	-12	-9	5	17
COc1ccc2nc(NC(=O)c3ccccc3C(=O)O)sc2c1	3	10	-19	-7	-1	nt
O=C(Nc1ccc(N2CCN(C(=O)c3ccc(Cl)cc3)CC2)cc1)c1ccc([N+](=O)[O-])o1	3	33*	nt	nt	nt	26
O=C(NCCc1ccccc1)c1ccc2nc(-c3ccco3)c(-c3ccco3)nc2c1	-25	-295	13	2	15	nt
CC(C)=CCc1c2c(c3occ(-c4ccc(O)cc4)c(=O)c3c1O)C=CC(C)(C)O2	-1	43*	11	-15	-6	26
COc1ccccc1CCNC(=O)Cn1ccc2cc(S(=O)(=O)N3CCC(C)CC3)ccc21	2	-4	-1	26	-5	nt
CSc1nncc(/C(C)=N\Nc2ccccc2C)n1	-1	54*	-3	11	4	15
Cc1csc2c(N3CCN(C(=O)c4ccc(C(C)(C)C)cc4)CC3)ncnc12	-2	40*	-30	1	-15	20
O=C(O)C1C2C=CC(C2)C1C(=O)Nc1ccc2c(c1)OCCO2 (stereo not given)	-1	14	-2	3	-1	nt
O=C(/C(=C(\[O-])c1ccccc1)[n+]1ccc2ccccc2c1)c1ccc(Cl)cc1	1	46*	11	18	11	62*
CC(C)C[C@H](NC(=O)c1cc2cc(Cl)ccc2n1C)C(=O)N1CCC[C@H]1C(=O)O	2	47*	-17	11	-3	8
Cc1ccc(NC(=S)N/N=C/c2ccc([N+](=O)[O-])s2)cc1	0	40*	24	2	7	53*
CN(C)CCN(C(=O)C1CCN(S(=O)(=O)c2cccs2)CC1)c1nc2c(F)cccc2s1	3	11	-7	6	-4	nt
SMILES	SENP1 FRET inh	SENP8 block-1	SENP6 inh	SENP7 block	SENP8 block-2	SENP8 conf
COC(=O)Cc1c(C)[nH]n(-c2cc(Cl)cc(Cl)c2)c1=O	1	59*	17	13	0	12
CC(C)(C)c1cc(=O)n(-c2ccccc2)[nH]1	1	87*	nt	nt	nt	27
O=C(O)c1ccccc1-c1ccccc1C(=O)Nc1nc2ccccc2s1	1	4	-13	-6	-2	nt
Cc1ccc(C(=O)/C=C/C(=O)O)cc1	-1	22	-3	-1	-1	nt
Cc1ccc(NS(=O)(=O)c2cc(C(=O)NCCCN(C)C)ccc2Cl)cc1Cl	1	11	-5	-10	12	nt
COC(=O)CCCC1=CC2=CC(=O)C(C)(OC(=O)c3cccs3)C(=O)C2=CN1C1CCCC1 (stereo not given)	-15	46*	7	3	9	49*
Cc1ccc(NC(=O)CCC(=O)N/N=C/c2ccc([N+](=O)[O-])o2)cc1C	-1	63*	-2	9	1	12
CCCOc1ccc([N+](=O)[O-])c(N)c1	2	11	-1	-7	-10	nt
Cc1[nH]n(-c2cccc([N+](=O)[O-])c2)c(=O)c1-c1ccccc1	1	16	-5	3	-6	nt
CCCC(=O)N1CCN(c2ccc(NC(=O)c3ccc(N4CCCC4)c([N+](=O)[O-])c3)cc2Cl)CC1	2	45*	-8	8	7	18
COc1ccc(-c2noc(COc3ccc4c(c3)OCO4)n2)cc1	-21	-168	-37	5	-16	nt
Cc1ccc(Sc2cc(NCCCO)c([N+](=O)[O-])c3nonc23)cc1	-16	44*	37	5	5	48*
Cc1nc2c(O)c3c(c(O)c2nc1C)C1C=CC3CC1	0	42*	nt	nt	nt	7
NC1=CC(=O)c2cccc3cccc1c23	nt	nt	-3	12	5	nt
O=C(Nc1ccc(N2CCCC2)cc1)c1ccccc1[N+](=O)[O-]	4	35*	7	2	5	21
Cc1nn(Cc2ccc(Cl)c(Cl)c2)c(C)c1NC(=O)c1cn(-c2ccccc2)nc1-c1ccccc1	1	40*	-3	-5	-5	7
O=C(NC1C(=O)NNC1c1ccccc1)c1ccccc1 (stereo not given)	4	55*	14	-5	-5	17
O=C(O)CCC1OC(=O)C(O)=C1c1ccccc1 (stereo not given)	-3	40*	-3	5	-3	7
COc1ccccc1CNC(=O)[C@H](C)NC(=O)C1CCN(C(=O)[C@@H](N)C(C)C)CC1	2	48*	-13	-2	-6	10
Cc1ccc(N/C=C/c2onc(C)c2[N+](=O)[O-])cc1	-35	54*	60*	78*	29	14
C/C(=C\C(=O)c1ccccc1)Nc1ccc(O)cc1	2	84*	9	17	-5	16
Cc1cccc(NC(=O)Cc2ccc(F)cc2)c1	5	42*	-13	-5	-13	3
O=C1SCCN1N=Cc1ccc([N+](=O)[O-])o1	1	55*	nt	nt	nt	18
CC(C)C[C@H](N)C(=O)N1CCC(C(=O)N[C@H](C(=O)NC(C)c2ccccc2)C(C)C)CC1 (stereo not given in full)	0	42*	7	-8	4	11
